Screening data as filed in PubChem BioAssay.
A selection: hits, their analogues and other compounds. The true share with any hit is near 1.8%.
M4 PAM: potentiates acetylcholine response at human M4 receptor. 360,000 tested, 0.4% active. CHO-K1 hM4/Gqi5, Fluo-8 calcium fluorescence, ACh EC20; 0% = ACh EC20, 100% = maximal ACh. P08173. activation, % at 3 µM;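 active means activation above its plate's cutoff, the mean activation of sample wells plus 3 SD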
CHRM5 PAM: CHRM5 positive allosteric modulation. P08912. CHO-K1 hM5, Fluo-8 calcium, ACh EC20 PAM; 0% = ACh EC20, 100% = ACh EC100. activation, % at 3 µM. 360,000 tested, 0.3% active. AID 624038;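 active means activation above the run cutoff, the mean activation of all test compounds plus 3 SD, cut at about 18% in these data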
Target sequence (P08912 whole entry, looked up): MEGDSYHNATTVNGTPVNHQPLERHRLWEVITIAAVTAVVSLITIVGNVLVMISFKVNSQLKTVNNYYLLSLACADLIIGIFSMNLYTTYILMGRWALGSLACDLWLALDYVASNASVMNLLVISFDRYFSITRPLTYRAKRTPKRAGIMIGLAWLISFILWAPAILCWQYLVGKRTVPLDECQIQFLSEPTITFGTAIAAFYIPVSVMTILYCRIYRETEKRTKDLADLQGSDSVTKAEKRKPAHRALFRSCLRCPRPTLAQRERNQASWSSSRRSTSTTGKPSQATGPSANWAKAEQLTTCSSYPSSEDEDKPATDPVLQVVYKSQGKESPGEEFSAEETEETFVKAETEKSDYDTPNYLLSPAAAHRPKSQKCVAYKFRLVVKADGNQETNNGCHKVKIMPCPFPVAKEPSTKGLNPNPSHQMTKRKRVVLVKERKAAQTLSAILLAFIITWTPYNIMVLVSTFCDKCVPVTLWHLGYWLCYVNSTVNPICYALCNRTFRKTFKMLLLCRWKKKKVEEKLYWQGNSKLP
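Replicates: One well per compound, no replicates | System: Human M5 receptor in CHO-K1 cells | Benchmarks: Low control EC20 acetylcholine (0%), high control EC100 acetylcholine (100%) | Probe or stimulus: Acetylcholine, EC20 level | Times: Fluo-8 loading 80 min at 37 °C plus 30 min room temperature | Signal: Intracellular calcium via Fluo-8 fluorescence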
CHRM4 antagonist: blocks acetylcholine activation of human M4 receptor | CHO-hM4 cells, ACh EC80, Fluo-8 calcium fluorescence | inhibition, % at 3 µM | 360,000 tested, 0.73% active | AID 624125;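 active means inhibition above its plate's cutoff, the mean inhibition of sample wells plus 3 SD, cut at about 27% in these data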;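 further: 0% = acetylcholine EC80 with DMSO and 100% = DMSO without agonist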
M4 ag: agonists of human muscarinic M4 receptor (CHRM4) | CHO-K1 hM4/Gqi5, Fluo-8 calcium fluorescence; vehicle 0%, full acetylcholine response 100% | activation, % at 3 µM | 360,000 tested, 0.14% active | AID 624127;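 active means activation above the run mean over all test wells plus 3 SD, cut at about 32% in these data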;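 further: peak over basal fluorescence ratio per well then scaled between controls; 0% = DMSO wells and 100% = acetylcholine at EC100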
M5 ag: CHRM5 agonism in calcium assay | CHO-K1 hM5 cells, Fluo-8 calcium fluorescence; 0% DMSO wells, 100% maximal acetylcholine response | activation, % at 3 µM | 360,000 tested, 0.19% active | AID 624037;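 active means activation above the run's mean over test compounds plus 3 SD, cut at about 23% in these data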;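 further: signal is peak over basal fluorescence ratio across the kinetic read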
CHRM5 antagonist: blocks acetylcholine activation of human M5 receptor; CHO-hM5 cells, Fluo-8 calcium fluorescence, ACh EC80; inhibition, % at 3 µM; 360,000 tested, 0.59% active;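 active means inhibition above a per-plate cutoff, the mean of that plate's test compounds plus 3 SD, cut at about 27% in these data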;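 further: 0% = acetylcholine EC80 with DMSO and 100% = DMSO without agonist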
Numbers without * were called inactive.

What do the screens show for `O=C(NCCSCc1ccccc1)c1ccc(C2SCC(=O)N2Cc2ccccc2)cc1` (centres undefined)?
M4 PAM: -18; CHRM5 PAM: -24; CHRM4 antagonist: 34*; M4 ag: 9; M5 ag: -6; CHRM5 antagonist: 14

What do the screens show for `COc1ccc(CCNc2c(C)c(C)nc3ncnn23)cc1`?
M4 PAM: -1; CHRM5 PAM: -23; CHRM4 antagonist: 6; M4 ag: 13; M5 ag: 11; CHRM5 antagonist: 29*

How did CCC1CCCCN1S(=O)(=O)c1ccc(NC(=O)c2nc(S(C)(=O)=O)ncc2Cl)cc1 (centres undefined) do in these assays?
M4 PAM: -12; CHRM5 PAM: -6; CHRM4 antagonist: 59*; M4 ag: 11; M5 ag: -1; CHRM5 antagonist: 21

How did O=C(CN1CCN(c2ccc([N+](=O)[O-])cc2)CC1)c1ccccc1 do in these assays?
M4 PAM: -16; CHRM5 PAM: -4; CHRM4 antagonist: 29*; M4 ag: 2; M5 ag: -3; CHRM5 antagonist: 9

How did CCOCc1nnc(NC(=O)C2c3ccccc3Oc3ccccc32)s1 do in these assays?
M4 PAM: -1; CHRM5 PAM: -1; CHRM4 antagonist: -1; M4 ag: 20; M5 ag: 28*; CHRM5 antagonist: 1

What do the screens show for `COc1ccc(N(C(=O)CNC(=O)c2ccco2)C(C(=O)NCC2CCCO2)c2ccccc2)cc1` (centres undefined)?
M4 PAM: -7; CHRM5 PAM: -5; CHRM4 antagonist: 3; M4 ag: 10; M5 ag: 0; CHRM5 antagonist: 9

What do the screens show for `CCn1c(SCC(=O)N2CCCCC2C)nnc1-c1ccco1` (centres undefined)?
M4 PAM: -6; CHRM5 PAM: -4; CHRM4 antagonist: 5; M4 ag: 1; M5 ag: -1; CHRM5 antagonist: 5

Results for C[C@]12CCC(=O)C=C1CC[C@@H]1[C@@H]2CC[C@@]2(C)[C@H]1CC[C@@]21CCC(=O)O1 ?
M4 PAM: -20; CHRM5 PAM: -10; CHRM4 antagonist: 30*; M4 ag: 6; M5 ag: -8; CHRM5 antagonist: -6

What do the screens show for `Cc1ccc(C)c(N2CCN(S(=O)(=O)c3ccc4c(c3)NC(=O)CO4)CC2)c1`?
M4 PAM: -9; CHRM5 PAM: 2; CHRM4 antagonist: -19; M4 ag: -1; M5 ag: -3; CHRM5 antagonist: -7

Results for O=C(CCn1cnc2ccccc2c1=O)Nc1ccc2c(c1)OCCO2 ?
M4 PAM: 1; CHRM5 PAM: 25*; CHRM4 antagonist: -6; M4 ag: 2; M5 ag: -5; CHRM5 antagonist: -8

Results for Cc1ccc(C(=O)N2CCCC(Nc3ccc(F)cc3)C2)cc1C (centres undefined) ?
M4 PAM: 2; CHRM5 PAM: 2; CHRM4 antagonist: -4; M4 ag: 1; M5 ag: -4; CHRM5 antagonist: -5

How did CCCc1nc2n[nH]c(N)c2c2c1CCCC2 do in these assays?
M4 PAM: 26*; CHRM5 PAM: 12; CHRM4 antagonist: 2; M4 ag: 2; M5 ag: -4; CHRM5 antagonist: -3

How did COc1cc2c(cc1NC(=O)CN1C(=O)NC3(CCc4ccccc43)C1=O)oc1ccccc12 (centres undefined) do in these assays?
M4 PAM: 3; CHRM5 PAM: -6; CHRM4 antagonist: 38*; M4 ag: 12; M5 ag: -1; CHRM5 antagonist: 7

How did O=C1CCCN1CCCNc1nc(NCc2cccs2)nc2ccsc12 do in these assays?
M4 PAM: -15; CHRM5 PAM: -19; CHRM4 antagonist: 53*; M4 ag: 96*; M5 ag: 41*; CHRM5 antagonist: 22

How did CCc1c(C(=O)NC(C)C2CCCO2)csc1C (centres undefined) do in these assays?
M4 PAM: 0; CHRM5 PAM: 2; CHRM4 antagonist: 3; M4 ag: 1; M5 ag: -2; CHRM5 antagonist: 5

How did c1ncn(C23CC4CC(CC(C4)C2)C3)n1 do in these assays?
M4 PAM: 11; CHRM5 PAM: 21*; CHRM4 antagonist: -16; M4 ag: 0; M5 ag: -3; CHRM5 antagonist: 1

Results for COc1ccc(CNC(=O)C(c2ccco2)N(C(=O)c2ccccn2)c2ccccc2)cc1 (centres undefined) ?
M4 PAM: -7; CHRM5 PAM: -2; CHRM4 antagonist: -2; M4 ag: 10; M5 ag: 5; CHRM5 antagonist: 1

How did Cc1cccc(OCc2nnc3n2CCCCC3)c1 do in these assays?
M4 PAM: 4; CHRM5 PAM: 36*; CHRM4 antagonist: 7; M4 ag: 1; M5 ag: 3; CHRM5 antagonist: 31*

Results for CCOc1ccccc1C(=O)OCC(=O)NCC1CCCCC1 ?
M4 PAM: -9; CHRM5 PAM: 2; CHRM4 antagonist: 42*; M4 ag: -3; M5 ag: -5; CHRM5 antagonist: -6

How did C(#Cc1ccccc1)C[N+]1(CC#Cc2cccc3ccccc23)CCCC1 do in these assays?
M4 PAM: -14; CHRM5 PAM: -20; CHRM4 antagonist: 5; M4 ag: 1; M5 ag: -10; CHRM5 antagonist: 29*

What do the screens show for `CCC1CCCCN1C(=O)COC(=O)c1cc(C)nc2ccccc12` (centres undefined)?
M4 PAM: -3; CHRM5 PAM: -9; CHRM4 antagonist: -1; M4 ag: 5; M5 ag: 1; CHRM5 antagonist: 13

How did O=C(C[C@H]1C/C=C\C[C@H](Cc2ccc(F)cc2)C(=O)O[C@@H](c2ccccc2)CNC1=O)N[C@H](CO)Cc1ccccc1 do in these assays?
M4 PAM: 8; CHRM5 PAM: -2; CHRM4 antagonist: 3; M4 ag: 39*; M5 ag: 12; CHRM5 antagonist: 16

What do the screens show for `Cn1c(=O)n(Cc2ccccc2Cl)c2ccccc21`?
M4 PAM: 1; CHRM5 PAM: -3; CHRM4 antagonist: 0; M4 ag: -1; M5 ag: -3; CHRM5 antagonist: 43*

What do the screens show for `CCN(CC)CC#CCC(C)(c1ccccc1)c1ccccc1`?
M4 PAM: -37; CHRM5 PAM: -21; CHRM4 antagonist: 63*; M4 ag: 3; M5 ag: -12; CHRM5 antagonist: 17

Results for COc1ccc(OC)c(Nc2nc(NCCCN(C)C)nc(N)c2[N+](=O)[O-])c1 ?
M4 PAM: -3; CHRM5 PAM: -6; CHRM4 antagonist: 2; M4 ag: 3; M5 ag: 1; CHRM5 antagonist: 10

What do the screens show for `O=C(Nc1ccccc1)Nc1cc([N+](=O)[O-])ccc1F`?
M4 PAM: 3; CHRM5 PAM: -14; CHRM4 antagonist: -11; M4 ag: 11; M5 ag: 6; CHRM5 antagonist: 5
